High-throughput results (PubChem)
Neddylation inh: cullin neddylation inhibition; TR-FRET cullin neddylation, biochemical; inhibition, % at 25 µM; hit rate 0.58% among 360,000; P61081+Q13564; AID 651699; in the data active means inhibition above about 36%
UBC13 inh: inhibitors of human UBC13 polyubiquitin chain formation; TR-FRET; inhibition, % at 20 µM; hit rate 0.47% among 330,000; AID 485273; in the data active means inhibition above about 45%, passing the limit was not always enough; inconclusive means no clear call, values can overlap the other calls
Target sequence (P61088 whole entry, looked up): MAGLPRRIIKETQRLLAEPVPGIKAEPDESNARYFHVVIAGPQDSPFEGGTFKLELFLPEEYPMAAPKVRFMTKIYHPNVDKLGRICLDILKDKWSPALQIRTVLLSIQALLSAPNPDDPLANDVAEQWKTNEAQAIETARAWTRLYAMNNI
SR-BI uptake up: activators of SR-BI mediated HDL lipid uptake; CHO ldlA[mSR-BI] cells, DiI-HDL uptake fluorescence, 3 h; 100 = double the neutral-control signal; activation, % at 12.5 µM; hit rate 0.096% among 320,000; AID 504775;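 active means mean replicate activation of at least 60% and every replicate at or above 60%; inconclusive means mean or all-replicate condition met, but not both; inactive means mean below 60% and not all replicates reaching 60%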
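Test system: SR-BI-overexpressing, LDLR-lacking CHO cells; Also added: labelled HDL, 10 µg/mL; Measured by: bottom-read cell fluorescence after medium removal, ex 550/em 595 nm; Timing: 3 h uptake period with compound, 37 °C; Buffer or medium: F12, 0.5% BSA, 25 mM HEPES; Doses: single compound concentration, delivered by pin transfer.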
SR-BI HDL uptake: blocks mouse SR-BI lipid uptake from DiI-HDL; Q61009; inhibition, % at 12.5 µM; ldlA[mSR-BI] CHO cells, DiI-HDL uptake fluorescence, 3 h; hit rate 0.96% among 320,000;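 active means mean replicate inhibition of at least 70% and a set share of replicates each scoring 70 or more; inconclusive means meets just one of the two criteria; inactive means fails both criteria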
Target sequence (Q61009 whole entry, looked up): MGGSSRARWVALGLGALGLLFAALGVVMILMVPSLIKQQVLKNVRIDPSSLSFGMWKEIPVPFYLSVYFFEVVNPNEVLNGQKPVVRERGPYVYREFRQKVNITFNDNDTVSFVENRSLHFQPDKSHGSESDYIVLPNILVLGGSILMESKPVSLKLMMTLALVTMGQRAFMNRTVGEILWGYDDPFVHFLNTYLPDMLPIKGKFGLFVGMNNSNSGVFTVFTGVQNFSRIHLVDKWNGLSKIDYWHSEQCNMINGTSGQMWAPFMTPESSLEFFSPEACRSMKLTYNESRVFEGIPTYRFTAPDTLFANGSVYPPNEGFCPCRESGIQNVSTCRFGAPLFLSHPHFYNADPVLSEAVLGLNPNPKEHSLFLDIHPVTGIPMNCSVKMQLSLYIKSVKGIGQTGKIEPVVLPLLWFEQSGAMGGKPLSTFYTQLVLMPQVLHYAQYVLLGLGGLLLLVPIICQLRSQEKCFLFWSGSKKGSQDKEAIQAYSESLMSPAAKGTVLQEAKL
Casp3 UBC13 ctr: inhibits human caspase-3 in UBC13 counter-screen | shares compounds with UBC13 inh | Recombinant caspase-3, Caspase-Glo 3/7 luminescence, 60 min | inhibition, % at 20 µM | hit rate 4% among 1,400 | AID 488856;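 active means mean inhibition across replicates above about 26%, limit read from the data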
UBC13 confirm: human UBC13 polyubiquitin inhibition, confirmed; hit rate 68% among 1,400; inhibition, % at 10 µM; UBC13 polyubiquitination, TR-FRET, biochemical; AID 488859; shares compounds with UBC13 inh; in the data active means inhibition above about 45%; inconclusive means no clear call, values can overlap the other calls
Of the large screens only hits and unclear results are named; the others gave an inactive call (follow-up assays come after a bar, where shown). Rows were chosen to be rich in hits. Some 1.9% of all compounds tested hit in one or more screens of this group.

COc1ccc(-c2cc(C(=O)Nc3cccc(Cl)c3)no2)cc1	none
COc1cc2nc(Nc3ccc(C)c(Cl)c3)nc(N)c2cc1OC	Neddylation inh 48, UBC13 inh 111 | Casp3 UBC13 ctr 25 | UBC13 confirm 121
CCOc1ccc(C(C(=O)NCC2CCCO2)N(C(=O)c2snc(C(N)=O)c2N)c2ccc3c(c2)OCCO3)cc1 (stereo not given)	UBC13 inh 68.8 | Casp3 UBC13 ctr inactive | UBC13 confirm 64.0
CCOc1ccc(N(C(=O)c2snc(C(N)=O)c2N)C(CC)C(=O)NC2CCCC2)cc1 (stereo not given)	UBC13 inh 78.5 | Casp3 UBC13 ctr inactive | UBC13 confirm 82.1
O=C(COc1ccc(Cl)cc1)OCC(=O)N1CCCc2ccccc21	UBC13 inh 62.8 | Casp3 UBC13 ctr inactive | UBC13 confirm inactive
CCC[C@@H](CN1CCC[C@H]1CN1C(N)=NC[C@H]1C(C)C)N1C[C@@H]([C@H](C)CC)N(CCCC2CCCC2)C1=N	UBC13 inh 52.6 | Casp3 UBC13 ctr inactive | UBC13 confirm inactive
COc1ccc(C2CC(c3ccc(C)cc3)=NN2C(=O)CCC(=O)O)cc1OC (stereo not given)	none
CC(=O)Nc1cccc(NC(=O)c2cc(-c3cccnc3)nc3ccc(Br)cc23)c1	none
CC(=O)C1=CCC(c2ccccc2)N(S(=O)(=O)c2ccccc2C)C1 (stereo not given)	none (no result: UBC13 inh, SR-BI uptake up, SR-BI HDL uptake)
CC1CC(C)(C)CC2(C1)NC(=O)N(CC(=O)Nc1ccc3[nH]c(=O)[nH]c3c1)C2=O (stereo not given)	UBC13 inh 76.9 | Casp3 UBC13 ctr inactive | UBC13 confirm inactive
O=C(CCCCCN1C(=O)c2cccc3cccc(c23)C1=O)NC1CCS(=O)(=O)C1 (stereo not given)	UBC13 inh 82.9 (no result: SR-BI uptake up, SR-BI HDL uptake) | Casp3 UBC13 ctr inactive | UBC13 confirm 97.5
Cc1cc(CN2CCN(CC(=O)Nc3cc(C(F)(F)F)ccc3-n3cncn3)CC2)no1	none
CCCc1nc2ccccc2c(=O)n1NC(=O)c1c(O)c2ccccc2n(C)c1=O	UBC13 inh 46.8 | Casp3 UBC13 ctr inactive | UBC13 confirm inactive
C=CCc1ccccc1OCC(O)CN1CCN(C(=O)OCC)CC1 (stereo not given)	none
Cc1cc(C)c2sc(N(CCCN(C)C)C(=O)c3ccc(S(=O)(=O)N(C)C4CCCCC4)cc3)nc2c1	UBC13 inh 57.5 | Casp3 UBC13 ctr inactive | UBC13 confirm 97.1
O=C(Nc1ccc(C(=O)NCCCN2CCN(c3ccc(F)cc3)CC2)cc1)C1=CSCCO1	UBC13 inh 65.2 | Casp3 UBC13 ctr inactive | UBC13 confirm 97.2
C#CCOCCOCCOCCNc1nc(N2CCOCC2)nc(N2CCN(C(=O)CCCCCCCCCCNC(=O)[C@@H](CCC(=O)O)n3cc(CCCCCN)nn3)CC2)n1	none
CN1CCN(S(=O)(=O)c2cccc(C(=O)N(C)CC(=O)Nc3ccc(Cl)c(Cl)c3)c2)CC1	none (no result: UBC13 inh)
COc1cc(C(=O)N2CCC2(C)C(=O)NC(C)C)cc(OC)c1OC (stereo not given)	none (no result: UBC13 inh, SR-BI uptake up, SR-BI HDL uptake)
C#CCOCCOCCOCCNc1nc(N2CCN(C(=O)Cn3cc(CCCN=C(N)N)nn3)CC2)nc(N2CCN(C(=O)[C@H]([C@@H](C)CC)n3cc(CCCCN)nn3)CC2)n1	none
O=C(COC(=O)c1cc(Cl)ccc1O)NCCNC(=O)COC(=O)c1cc(Cl)ccc1O	none (not shown: Neddylation inh, SR-BI uptake up, SR-BI HDL uptake)
O=C(Nc1ccccn1)c1cc(-c2ccc(Cl)s2)nc2ccccc12	UBC13 inh 47.3 | Casp3 UBC13 ctr inactive | UBC13 confirm inconclusive
COc1ccc(C(C)(C)C)cc1NC(=O)CN1C(=O)C(=O)N(Cc2ccco2)C1=O	none
COc1ccc(C(=O)NN/C=C/C(=O)c2ccc(Br)cc2)cc1	none (no result: UBC13 inh, SR-BI uptake up, SR-BI HDL uptake)
COc1cc(C#Cc2c(-c3cncn3C)n(C)c3ccc(Br)cc23)cc(OC)c1	UBC13 inh 46.3 | Casp3 UBC13 ctr inactive | UBC13 confirm inactive
O=C(CCNC(=O)Cn1ccc2ccccc2c1=O)NCCN1CCN(c2ccccc2F)CC1	UBC13 inh 91.4 | Casp3 UBC13 ctr inactive | UBC13 confirm 100.8
O=C(NCc1cccs1)C1CCCN(C(=O)Nc2ccccc2)C1 (stereo not given)	none
Cc1ccc(C(=O)N2CCN(c3ccc(NC(=S)NC(=O)c4cccs4)cc3)CC2)cc1	none
CCCNC(=O)c1cc(C2CCCN(S(=O)(=O)c3cccs3)C2)on1 (stereo not given)	none (no result: UBC13 inh, SR-BI uptake up, SR-BI HDL uptake)
Cc1ccc(C(=O)NCCN2CCN(C(=O)c3ccc(C)c(C)c3)CC2)cc1C	SR-BI HDL uptake inconclusive
O=C(/C=C/[C@H]1O[C@@H](n2ccc(=O)[nH]c2=O)[C@H](O)[C@@H]1O)N1CCN(CCc2ccccc2)CC1	none (no result: UBC13 inh, SR-BI uptake up, SR-BI HDL uptake)
CCn1c2ccccc2c2nc3ccccc3nc21	Neddylation inh 49, UBC13 inh 66 | Casp3 UBC13 ctr 48 | UBC13 confirm inactive
C#CCOCCOCCOCCNc1nc(N2CCN(C(=O)CCCCCCCCCCNC(=O)[C@H]([C@@H](C)CC)n3cc(CCCCN=C(N)N)nn3)CC2)nc(N2CCN(C(=O)CCCCCCCCCCNC(=O)[C@H](CCCCN)n3cc(C)nn3)CC2)n1	UBC13 inh 124 (no result: Neddylation inh, SR-BI uptake up, SR-BI HDL uptake) | Casp3 UBC13 ctr inactive | UBC13 confirm 127
Cc1ccc(C(C(=O)NC(C)(C)C)N(Cc2ccccc2)C(=O)c2snc(C(N)=O)c2N)o1 (stereo not given)	UBC13 inh 70.9 | Casp3 UBC13 ctr inactive | UBC13 confirm 65.9
CCN(CC)S(=O)(=O)c1ccc(C(=O)NNC(=O)C2CCN(S(=O)(=O)c3ccc(Cl)cc3)CC2)cc1	UBC13 inh 77.7 | Casp3 UBC13 ctr inactive | UBC13 confirm 77.0
CCC(C)(C)NC(=O)CN(C(=O)c1snc(C(N)=O)c1N)c1ccc2nc(C)sc2c1	UBC13 inh 73.6 | Casp3 UBC13 ctr inactive | UBC13 confirm 83.0
Fc1ccc(Nc2nc(NCc3ccco3)c3ccccc3n2)cc1	Neddylation inh 43.4, UBC13 inh 53.8 | Casp3 UBC13 ctr inactive | UBC13 confirm 73.8
C[C@@H](O)C1NC(=O)[C@H](CCCCN)NC(=O)c2cc([N+](=O)[O-])cc(F)c2NCCCC[C@@H](C(N)=O)NC1=O (stereo not given in full)	UBC13 inh 96 | Casp3 UBC13 ctr inactive | UBC13 confirm 101
N=C1/C(=C\c2ccc(-c3cc(Cl)cc(Cl)c3)o2)C(=O)N=C2SC=C(c3ccccc3)N12	none
CCn1c(C)c(C)c2cc(C(=O)NCCCN3CCCCCC3)ccc21	none
Cc1cc2nc(Cl)c(Cl)nc2cc1C	UBC13 inh 46.6 | Casp3 UBC13 ctr inactive | UBC13 confirm inactive
Cc1nnsc1C(=O)N/N=C/c1ccccc1	none
CC[C@H](C)[C@@H](C(=O)NCCCCCCCCCCC(=O)N1CCNCC1)n1cc(CCCCN=C(N)N)nn1	UBC13 inh 49 | Casp3 UBC13 ctr inactive | UBC13 confirm inactive
CCOC(=O)c1cc(-c2ccc(OC)cc2F)nc2c1c(C)nn2CCC#N	UBC13 inh 48.8 (not shown: Neddylation inh) | Casp3 UBC13 ctr inactive | UBC13 confirm inactive
NC(=S)N=Nc1c(O)n(CCCl)c2ccc(Cl)cc12	UBC13 inh 68.2 | Casp3 UBC13 ctr inactive | UBC13 confirm 89.7
COc1cc(/C=C2\SC(=O)NC2=O)ccc1Oc1ccc([N+](=O)[O-])cc1[N+](=O)[O-]	none
CCC(C)(C)NC(=O)CN(C(=O)c1snc(C(N)=O)c1N)c1ccc2c(c1)OCCO2	UBC13 inh 70.2 | Casp3 UBC13 ctr inactive | UBC13 confirm 59.4
CCOC(=O)c1c(-c2ccccc2)c2cc(OC)ccc2n1CCCN(C)C	none (not shown: Neddylation inh)
O=S(=O)(c1cc(Cl)c(Cl)cc1Cl)N1CCN2CCCC2C1 (stereo not given)	none
